Assay results: ChEMBL document CHEMBL1629486, “Antimicrobial, antitumor and 5α-reductase inhibitor activities of some hydrazonoyl substituted pyrimidinones” (Eur J Med Chem, 2010)

Tests used:
[1] = system: 786-0; experiment: Growth inhibition of human 786-0 cells assessed as cell growth at 1 M after 48 hrs by sulforhodamine B assay; format: functional; design: scale not given: the % may be the effect or the level left
Outline: (§1)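 NCI 60-cell screen at a single high dose. Cells are grown in RPMI 1640 with 5% FBS and 2 mM L-glutamine, then plated at 5000–40,000 cells/well and held 24 h at 37 °C in 5% CO2 at 100% humidity. Drug is then added and plates are incubated another 48 h, with SRB staining as read-out. Results are given as growth percent (100 = no inhibition, 0 = no net growth, negative = lethality).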

[2] = system: CCRF-CEM; experiment: Growth inhibition of human CCRF-CEM cells assessed as cell growth at 1 M after 48 hrs by sulforhodamine B assay; format: functional; design: scale not given: the % may be the effect or the level left; outline: as §1
[3] = system: SNB-19; experiment: Growth inhibition of human SNB19 cells assessed as cell growth at 1 M after 48 hrs by sulforhodamine B assay; format: functional; design: scale not given: the % may be the effect or the level left
Outline: (§2)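 NCI 60-cell panel screen, single dose (1.0 M as printed). Cells grown in RPMI 1640 with 5% fetal bovine serum and 2 mM L-glutamine, seeded at 5000–40,000 cells/well, preincubated 24 h at 37 °C in 5% CO2 at 100% humidity, then exposed to compound for 48 h. Sulforhodamine B staining read-out. Result given as growth percent: 100 = no inhibition, 0 = no net growth, negative = lethality.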

[4] = system: BT-549; experiment: Growth inhibition of human BT549 cells assessed as cell growth at 1 M after 48 hrs by sulforhodamine B assay; format: functional; design: scale not given: the % may be the effect or the level left; outline: as §1
[5] = system: SW-620; experiment: Growth inhibition of human SW620 cells assessed as cell growth at 1 M after 48 hrs by sulforhodamine B assay; format: functional; design: scale not given: the % may be the effect or the level left; outline: as §2
[6] = system: HOP-62; experiment: Growth inhibition of human HOP62 cells assessed as cell growth at 1 M after 48 hrs by sulforhodamine B assay; format: functional; design: scale not given: the % may be the effect or the level left; outline: as §1
[7] = system: PC-3; experiment: Growth inhibition of human PC3 cells assessed as cell growth at 1 M after 48 hrs by sulforhodamine B assay; format: functional; design: scale not given: the % may be the effect or the level left; outline: as §1
[8] = system: SK-MEL-2; experiment: Growth inhibition of human SK-MEL-2 cells assessed as cell growth at 1 M after 48 hrs by sulforhodamine B assay; format: functional; design: scale not given: the % may be the effect or the level left; outline: as §2
[9] = system: MDA-MB-435; experiment: Growth inhibition of human MDA-MB-435 cells assessed as cell growth at 1 M after 48 hrs by sulforhodamine B assay; format: functional; design: scale not given: the % may be the effect or the level left; outline: as §1
[10] = system: M14; experiment: Growth inhibition of human M14 cells assessed as cell growth at 1 M after 48 hrs by sulforhodamine B assay; format: functional; design: scale not given: the % may be the effect or the level left; outline: as §1
[11] = system: NCI-H23; experiment: Growth inhibition of human NCI-H23 cells assessed as cell growth at 1 M after 48 hrs by sulforhodamine B assay; format: functional; design: scale not given: the % may be the effect or the level left; outline: as §1
[12] = system: Rattus norvegicus; experiment: Effect on circulating testosterone and dihydrotestosterone level in sc dosed Sprague-Dawley rat by radioimmunoassay relative to anastrozole; format: functional
Outline: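 Serum testosterone and DHT were measured by RIA in ether extracts of serum (0.5 mL serum, 2 mL diethyl ether, 60 s shaking), without chromatography, in rats dosed at several levels. Relative potency is the ED50 of anastrozole divided by the ED50 of the test agent, where ED50 is the dose giving 50% of the pharmacological response.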

[13] = system: Malme-3M; experiment: Growth inhibition of human MALME-3M cells assessed as cell growth at 1 M after 48 hrs by sulforhodamine B assay; format: functional; design: scale not given: the % may be the effect or the level left; outline: as §1
[14] = system: SK-MEL-28; experiment: Growth inhibition of human SK-MEL-28 cells assessed as cell growth at 1 M after 48 hrs by sulforhodamine B assay; format: functional; design: scale not given: the % may be the effect or the level left; outline: as §2
[15] = system: Escherichia coli; experiment: Antimicrobial activity against Escherichia coli at 1 to 5 ug/ml by agar well diffusion method; format: functional
Outline: (§3)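 Agar well diffusion against bacteria and fungi. Inhibition zone is scored beyond the control: ++ 0.6–1.0 cm, + 0.1–0.5 cm, 0 no inhibition.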

[16] = system: Candida albicans; experiment: Antimicrobial activity against Candida albicans at 1 to 5 ug/ml by agar well diffusion method; format: functional; outline: as §3
[17] = system: NCI-H460; experiment: Growth inhibition of human NCI-H460 cells assessed as cell growth at 1 M after 48 hrs by sulforhodamine B assay; format: functional; design: scale not given: the % may be the effect or the level left; outline: as §1
[18] = system: MOLT-4; experiment: Growth inhibition of human MOLT4 cells assessed as cell growth at 1 M after 48 hrs by sulforhodamine B assay; format: functional; design: scale not given: the % may be the effect or the level left; outline: as §1
[19] = system: UO-31; experiment: Growth inhibition of human UO31 cells assessed as cell growth at 1 M after 48 hrs by sulforhodamine B assay; format: functional; design: scale not given: the % may be the effect or the level left; outline: as §2
[20] = system: OVCAR-4; experiment: Growth inhibition of human OVCAR4 cells assessed as cell growth at 1 M after 48 hrs by sulforhodamine B assay; format: functional; design: scale not given: the % may be the effect or the level left; outline: as §1
[21] = system: EKVX; experiment: Growth inhibition of human EKVX cells assessed as cell growth at 1 M after 48 hrs by sulforhodamine B assay; format: functional; design: scale not given: the % may be the effect or the level left; outline: as §1
[22] = system: OVCAR-5; experiment: Growth inhibition of human OVCAR5 cells assessed as cell growth at 1 M after 48 hrs by sulforhodamine B assay; format: functional; design: scale not given: the % may be the effect or the level left; outline: as §1
[23] = system: LOX IMVI; experiment: Growth inhibition of human LOXIMVI cells assessed as cell growth at 1 M after 48 hrs by sulforhodamine B assay; format: functional; design: scale not given: the % may be the effect or the level left; outline: as §1
[24] = system: OVCAR-8; experiment: Growth inhibition of human OVCAR8 cells assessed as cell growth at 1 M after 48 hrs by sulforhodamine B assay; format: functional; design: scale not given: the % may be the effect or the level left; outline: as §1
[25] = system: MDA-MB-231; experiment: Growth inhibition of human MDA-MB-231 cells assessed as cell growth at 1 M after 48 hrs by sulforhodamine B assay; format: functional; design: scale not given: the % may be the effect or the level left; outline: as §1
[26] = system: SF-539; experiment: Growth inhibition of human SF539 cells assessed as cell growth at 1 M after 48 hrs by sulforhodamine B assay; format: functional; design: scale not given: the % may be the effect or the level left; outline: as §2
[27] = system: COLO 205; experiment: Growth inhibition of human COLO205 cells assessed as cell growth at 1 M after 48 hrs by sulforhodamine B assay; format: functional; design: scale not given: the % may be the effect or the level left; outline: as §1
[28] = system: HCT-15; experiment: Growth inhibition of human HCT15 cells assessed as cell growth at 1 M after 48 hrs by sulforhodamine B assay; format: functional; design: scale not given: the % may be the effect or the level left; outline: as §1
[29] = system: HCC 2998; experiment: Growth inhibition of human HCC2998 cells assessed as cell growth at 1 M after 48 hrs by sulforhodamine B assay; format: functional; design: scale not given: the % may be the effect or the level left; outline: as §1
[30] = organism: Rattus norvegicus; experiment: Acute toxicity in albino rat; format: organism-based; settings: in vivo
Outline: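 Male albino rats received injections of increasing doses. LD50 and LD90, the doses killing 50% and 90% of the animals, were calculated by the Austen and Brocklehurst method.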

[31] = system: SR; experiment: Growth inhibition of human SR cells assessed as cell growth at 1 M after 48 hrs by sulforhodamine B assay; format: functional; design: scale not given: the % may be the effect or the level left; outline: as §2
[32] = system: UACC-257; experiment: Growth inhibition of human UACC257 cells assessed as cell growth at 1 M after 48 hrs by sulforhodamine B assay; format: functional; design: scale not given: the % may be the effect or the level left; outline: as §2
[33] = system: MDA-MB-468; experiment: Growth inhibition of human MDA-MB-468 cells assessed as cell growth at 1 M after 48 hrs by sulforhodamine B assay; format: functional; design: scale not given: the % may be the effect or the level left; outline: as §1
[34] = system: NCI-H522; experiment: Growth inhibition of human NCI-H522 cells assessed as cell growth at 1 M after 48 hrs by sulforhodamine B assay; format: functional; design: scale not given: the % may be the effect or the level left; outline: as §1

Molecule `Cc1cc(=O)[nH]c(/C(=N/Nc2ccccc2)C(=O)c2ccc(Cl)cc2)n1` has an Activity [1] of 82.24%, an Activity [2] of 66.03% and an Activity [3] of 95.47%. It also gave an Activity [4] of 97.44%, an Activity [5] of 94.56% and an Activity [6] of 104.07%. For the same molecule, the Activity [7] was 92.58%, the Activity [8] was 102.42% and the Activity [9] was 107.78%. The Activity [10] was 97.08%, the Activity [11] was 105.18% and the “Ratio ED50” value [12] was 5.166. The Activity [13] was 113.86%, the Activity [14] was 110.14% and the “diameter of the inhibition zone (DIZ)” value [15] was 0.6 cm. The “diameter of the inhibition zone (DIZ)” value [16] was 0 cm, the Activity [17] was 108.76% and the Activity [18] was 39.84%. The Activity [19] was 116.06%, the Activity [20] was 110.81% and the Activity [21] was 103.39%. The Activity [22] was 117.08%, the Activity [23] was 98.95% and the Activity [24] was 92.85%. It also gave an Activity [25] of 101.67%, an Activity [26] of 92.33% and an Activity [27] of 105.71%. For the same molecule, the Activity [28] was 112.06%, the Activity [29] was 109.1% and the LD50 [30] was 2.11122 mg/kg. The LD90 [30] was 3.24592 mg/kg.

Work on `CC(=O)c1ccc(N/N=C(\C(=O)c2ccc(Cl)cc2)c2nc(C)cc(=O)[nH]2)cc1` yielded an Activity [1] of 103.17%, an Activity [3] of 95.91% and an Activity [4] of 99.42%. It also gave an Activity [5] of 98.45%, an Activity [6] of 116.72% and an Activity [7] of 90.5%. The Activity [8] was 99.06%, the Activity [9] was 95.8% and the Activity [31] was 62.16%. It also gave an Activity [32] of 99.94%, an Activity [10] of 88.06% and an Activity [11] of 86.1%. The Activity [33] was 94.65%, the “Ratio ED50” value [12] was 1.562 and the Activity [13] was 110.47%. For the same molecule, the Activity [34] was 84.76%, the Activity [14] was 106.93% and the “diameter of the inhibition zone (DIZ)” value [15] was 0 cm. For the same molecule, the “diameter of the inhibition zone (DIZ)” value [16] was 0 cm, the Activity [17] was 103.13% and the Activity [18] was 84.16%. For the same molecule, the Activity [19] was 75.87%, the Activity [20] was 99.2% and the Activity [21] was 105.04%. The Activity [22] was 91.69%, the Activity [23] was 90.57% and the Activity [24] was 92.95%. The Activity [25] was 85.96%, the Activity [26] was 90.87% and the Activity [27] was 121.73%. The Activity [28] was 96.72%, the Activity [29] was 111.21% and the LD50 [30] was 1.87034 mg/kg. The LD90 [30] was 2.25087 mg/kg.

Molecule `Cc1ccc(N/N=C(\C(=O)c2ccc(Cl)cc2)c2nc(C)cc(=O)[nH]2)cc1` has an Activity [1] of 82.91%, an Activity [2] of -15.08% and an Activity [3] of 103.64%. It also gave an Activity [4] of 117.79%, an Activity [5] of 93.7% and an Activity [6] of 94.24%. For the same molecule, the Activity [7] was 95.01%, the Activity [8] was 95.33% and the Activity [9] was 123.17%. It also gave an Activity [31] of 84.35%, an Activity [32] of 104.52% and an Activity [10] of 82.73%. For the same molecule, the Activity [11] was 111.33%, the “Ratio ED50” value [12] was 6.301 and the Activity [13] was 126.09%. For the same molecule, the Activity [14] was 117.97%, the “diameter of the inhibition zone (DIZ)” value [15] was 0.6 cm and the “diameter of the inhibition zone (DIZ)” value [16] was 0 cm. It also gave an Activity [17] of 105.3%, an Activity [18] of 98.62% and an Activity [20] of 116.35%. For the same molecule, the Activity [21] was 91.46%, the Activity [22] was 121.85% and the Activity [23] was 92.62%. For the same molecule, the Activity [24] was 100.7%, the Activity [25] was 95.9% and the Activity [26] was 85.29%. It also gave an Activity [27] of 116.23%, an Activity [28] of 110.86% and an Activity [29] of 115.84%. For the same molecule, the LD50 [30] was 2.663 mg/kg and the LD90 [30] was 4.35687 mg/kg.
